# Test results taken from paper PMC6045484 (ACS Omega, 2018).
# Entries after “also recorded” stand apart in the source; their conditions may differ.
# How the values were obtained:
# [1] = tested on: P. berghei (sensitive strain); assay: blood-schizontocidal activity against P. berghei infection in mice; format: in vivo, Plasmodium berghei; details: Swiss mice
# Outline: (§1)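 Swiss mice of either sex (about 15–20 g, same age), six per group, inoculated intraperitoneally on day 0 with 1 × 10^7 infected erythrocytes from a donor mouse. Oral test compound at 100, 50, 25 or 10 mg/kg, CQ diphosphate (10 mg/kg/day × 4) or vehicle started 4 h later, on D0 to D+3. Giemsa tail-blood smears on D+4 and D+7. Curative: parasites eliminated, no relapse, all mice surviving to D+60.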
# C. neoformans ATCC90113 = assay: in vitro antifungal activity; format: cell-based, Cryptococcus neoformans; details: Cryptococcus neoformans; for IC50: ATCC90113, read-out: C. neoformans IC50; for MFC: ATCC90113, read-out: C. neoformans MFC; for MIC: ATCC90113, read-out: C. neoformans MIC
# Outline: (§2)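 Modified NCCLS broth method in Sabouraud dextrose. Inoculum set by OD630 to 1.5 × 10^3 CFU/mL. Test compound serially diluted in 20% DMSO/saline, duplicate wells, up to 20 μg/mL. Incubated 70–74 h at 35 °C; 530 nm read before and after. IC50 is 50% growth inhibition; MIC is no detectable growth. MFC from clear wells subcultured on agar. Amphotericin B control.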
# [2] = tested on: SK-MEL, KB, BT-549, SK-OV-3, VERO and LLC-PK1 cells; assay: cytotoxicity, neutral red uptake assay; format: cell-based, mammalian; details: highest test concentration 4760 ng/mL
# Outline: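 Cells seeded at 25 000/well and allowed 24 h to reach confluence. Test compound was then added and incubated 48 h. Viable cells were counted by a modified neutral red uptake method. The panel was four human cancer lines and two noncancerous mammalian kidney lines. Doxorubicin served as positive control and DMSO as negative control.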
# SA (ATCC29213) = assay: in vitro antibacterial activity; format: cell-based; details: Staphylococcus aureus; for IC50: ATCC29213, read-out: IC50 (concentration that affords 50% growth inhibition), SA; for MBC: ATCC29213, read-out: MBC (minimum bactericidal concentration), SA; for MIC: ATCC29213, read-out: MIC, SA
# Outline: (§3)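 Test compound serially diluted in 20% DMSO/saline and plated in duplicate, up to 20 μg/mL. Inoculum in cation-adjusted Mueller–Hinton broth, pH 7.3, set by OD630 to 5 × 10^5 CFU/mL. Incubated 16–20 h at 35 °C; 530 nm read before and after. IC50 is 50% growth inhibition; MIC is no detectable growth. MBC from clear wells subcultured on agar. Ciprofloxacin control.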
# P. falciparum (W2) = assay: in vitro antimalarial activity, plasmodial LDH; format: cell-based, Plasmodium falciparum; details: Plasmodium falciparum, W2, 72 h, read-out: P. falciparum (W2) IC50, CQ-resistant W2 strain, 72 h
# Outline: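 P. falciparum-infected erythrocytes (2% parasitemia, 2% hematocrit) in RPMI 1640 with 10% human serum and 60 μg/mL amikacin. Exposed to test compound dilutions for 72 h at 37 °C under 90% N2/5% O2/5% CO2. LDH measured with Malstat reagent (30 min, room temperature), then NBT/PES for 1 h in the dark, stopped with 5% acetic acid, read at 650 nm. IC50 from dose-response curves.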
# C. albicans ATCC90028 = assay: in vitro antifungal activity; format: cell-based, Candida albicans; details: Candida albicans; for IC50: ATCC90028, read-out: C. albicans IC50; for MFC: ATCC90028, read-out: C. albicans MFC; for MIC: ATCC90028, read-out: C. albicans MIC
# Outline: as §2
# MRSA (ATCC33591) = assay: in vitro antibacterial activity; format: cell-based, methicillin-resistant Staphylococcus aureus; details: Staphylococcus aureus, ATCC33591|MRSA, read-out: MIC, MRSA
# Outline: as §3
# [3] = tested on: L. donovani promastigotes; assay: in vitro antileishmanial activity, alamarBlue assay; format: cell-based, Leishmania donovani; details: Leishmania donovani, 48 h; for IC50: read-out: L. donovani IC50, promastigotes, 48 h; for IC90: read-out: L. donovani IC90, promastigotes, 48 h
# [4] = tested on: multidrug-resistant P. yoelii nigeriensis; assay: blood-schizontocidal activity against P. yoelii nigeriensis infection in mice; format: in vivo, Plasmodium yoelii nigeriensis; details: Swiss mice
# Outline: as §1
# [5] = tested on: M. intracellulare (ATCC23068); assay: in vitro antibacterial activity, modified alamarBlue procedure; format: cell-based, Mycobacterium intracellulare; details: Mycobacterium intracellulare; for IC50: ATCC23068, read-out: IC50 (concentration that affords 50% growth inhibition), M. intracellulare; for MBC: ATCC23068, read-out: MBC (minimum bactericidal concentration), M. intracellulare; for MIC: ATCC23068, read-out: MIC, M. intracellulare
# Outline: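 Modified alamarBlue microplate method. Test compound serially diluted in 20% DMSO/saline, duplicate wells, up to 20 μg/mL. Inoculum 2.0 × 10^6 CFU/mL in Middlebrook 7H9 with OADC, pH 7.3, containing 5% alamarBlue. Incubated 70–74 h at 37 °C, 10% CO2; fluorescence 544ex/590em read before and after. MIC: no blue-to-pink change. MBC by subculturing blue wells on agar. Ciprofloxacin control.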
# P. falciparum (D6) = assay: in vitro antimalarial activity, plasmodial LDH; format: cell-based, Plasmodium falciparum; details: Plasmodium falciparum, D6, 72 h, read-out: P. falciparum (D6) IC50
# A. fumigatus ATCC 90906 = assay: in vitro antifungal activity; format: cell-based, Aspergillus fumigatus; details: Aspergillus fumigatus; for IC50: ATCC90906, read-out: A. fumigatus IC50; for MFC: ATCC90906, read-out: A. fumigatus MFC; for MIC: ATCC90906, read-out: A. fumigatus MIC
# Outline: as §2
Compound,"P. berghei blood-schizontocidal activity (mice cured/treated) ([1]; 100 mg/kg/day × 4, oral)",IC50 (C. neoformans ATCC90113) [µg/mL],MFC (C. neoformans ATCC90113) [µg/mL],MIC (C. neoformans ATCC90113) [µg/mL],cytotoxicity CTX [2],IC50 (SA (ATCC29213)) [µg/mL],MBC (SA (ATCC29213)) [µg/mL],MIC (SA (ATCC29213)) [µg/mL],IC50 (P. falciparum (W2)) [µg/mL],IC50 (C. albicans ATCC90028) [µg/mL],MFC (C. albicans ATCC90028) [µg/mL],MIC (C. albicans ATCC90028) [µg/mL],MIC (MRSA (ATCC33591)) [µg/mL],IC50 [3] [µg/mL],IC90 [3] [µg/mL],IC50 [5] [µg/mL],MBC [5] [µg/mL],MIC [5] [µg/mL],IC50 (P. falciparum (D6)) [µg/mL],IC50 (A. fumigatus ATCC 90906) [µg/mL],other results
"CCCCCOc1c(OC)cc(NC(C)CCCN)c2nc(C(C)(C)C)ccc12 (stereo not shown) [compound 46, N^4-(2-tert-Butyl-6-methoxy-5-(pentyloxy)quinolin-8-yl)pentane-1,4-diamine]",curative (6/6),> 20,> 20,> 20,"NC (NC, not cytotoxic up to 4760 ng/mL (4.76 μg/mL))",9.04,> 20,> 20,0.022,> 20,> 20,> 20,> 20,32,> 40,> 20,> 20,> 20,0.02,> 20,"P. berghei blood-schizontocidal activity (mice cured/treated) ([1]; 10 mg/kg/day × 4, oral): active (4/6); P. berghei blood-schizontocidal activity (mice cured/treated) ([1]; 25 mg/kg/day × 4, oral): curative (6/6); P. berghei blood-schizontocidal activity (mice cured/treated) ([1]; 50 mg/kg/day × 4, oral): curative (6/6); P. yoelii nigeriensis blood-schizontocidal activity (mice cured/treated) ([4]; 25 mg/kg/day × 4, oral): active (4/6); P. yoelii nigeriensis blood-schizontocidal activity (mice cured/treated) ([4]; 50 mg/kg/day × 4, oral): curative (6/6); P. yoelii nigeriensis blood-schizontocidal activity (mice cured/treated) ([4]; 100 mg/kg/day × 4, oral): cured 100% mice; also recorded: curative (6/6); MFC (A. fumigatus ATCC 90906): > 20 µg/mL; MIC (A. fumigatus ATCC 90906): > 20 µg/mL"
"CCCCOc1c(OC)cc(NC(C)CCCN)c2nc(C(C)(C)C)cc(C)c12 (stereo not shown) [compound 50, N^4-(5-Butoxy-2-tert-butyl-6-methoxy-4-methylquinolin-8-yl)pentane-1,4-diamine]",curative (6/6),0.58,2.5,1.25,"NC (NC, not cytotoxic up to 4760 ng/mL (4.76 μg/mL))",3.49,10,5,0.98,15,> 20,> 20,5,1.5,3.65,5.97,20,10,2.2,14.7,"P. berghei blood-schizontocidal activity (mice cured/treated) ([1]; 50 mg/kg/day × 4, oral): suppressive activity; also recorded: active (4/6); MFC (A. fumigatus ATCC 90906): > 20 µg/mL; MIC (A. fumigatus ATCC 90906): > 20 µg/mL"
"CCCCCOc1c(OC)cc(NC(C)CCCN)c2nc(C(C)(C)C)cc(C)c12 (stereo not shown) [compound 51, N^4-(5-Pentyloxy-2-tert-butyl-6-methoxy-4-methylquinolin-8-yl)pentane-1,4-diamine]",inactive (0/6),4.45,20,20,"NC (NC, not cytotoxic up to 4760 ng/mL (4.76 μg/mL))",18.9,> 20,> 20,3.8,> 20,> 20,> 20,20,16.2,23.9,10.8,20,20,4.5,> 20,MFC (A. fumigatus ATCC 90906): > 20 µg/mL; MIC (A. fumigatus ATCC 90906): > 20 µg/mL
"CCCCCCCCOc1c(OC)cc(NC(C)CCCNC(=O)C(N)Cc2ccccc2)c2nc(C(C)(C)C)ccc12 (stereo not shown) [compound 121, 2-Amino-N-(4-(2-tert-butyl-6-methoxy-5-(octyloxy)quinolin-8-ylamino)pentyl)-3-phenylpropanamide]",100% cure and curative (6/6),17.3,> 20,> 20,"NC (NC, not cytotoxic up to 4760 ng/mL (4.76 μg/mL))",7.79,> 20,> 20,> 4.76,> 20,> 20,> 20,> 20,11.8,28.7,> 20,> 20,> 20,> 4.76,> 20,"P. berghei blood-schizontocidal activity (mice cured/treated) ([1]; 25 mg/kg/day × 4, oral): inactive (0/6); P. berghei blood-schizontocidal activity (mice cured/treated) ([1]; 50 mg/kg/day × 4, oral): suppressive activity; also recorded: active (3/6); MFC (A. fumigatus ATCC 90906): > 20 µg/mL; MIC (A. fumigatus ATCC 90906): > 20 µg/mL"
